Assay results gathered from unrelated publications.
Each line is one published result; the experiments were not run side by side.

With `CN(C)C(=O)c1cc2cnc(Nc3ccc(-c4ccc5c(=O)cc(N6CCOCC6)oc5c4)cc3)nc2n1C1CCCC1` the Tmax was 24 min (BALB/c mouse, plasma; oral, 20 mg/kg).
With `COCC(=O)N1CCc2[nH]c3c(Cl)c(Cl)ccc3c2[C@@H]1C` the Tmax was 5 min (C57BL/6 mouse, blood; intravenous, 1 mg/kg).
`NCc1ccc(-c2nn(Cc3ccncc3)c3ccccc23)o1` has a Tmax of 19.8 min (male CD-1 mouse, plasma; intraperitoneal, 30 mg/kg).
`COc1ccc(C[C@H](NC(=O)[C@H](C)NC(=O)CN2CCOCC2)C(=O)N[C@@H](Cc2ccccc2)C(=O)C2(C)CO2)cc1` (stereo in doubt) has a Tmax of 18 min (mouse, plasma; oral, 20 mg/kg, single dose).
`OCc1nc2ccc(NCc3ccc(C(F)(F)F)cc3)cc2[nH]1` has a Tmax of 15 min (male BALB/c mouse, plasma; intravenous, 1 mg/kg).
`OCc1ccc(-c2nn(Cc3ccccc3)c3ccccc23)o1` has a Tmax of 15 min (male CD-1 mouse, plasma; intraperitoneal, 30 mg/kg).
For `Cc1ccc(OCC(=O)N[C@@H](Cc2c[nH]c3ccccc23)C(=O)OC(C)C)cc1`, the Tmax was 72 min (male Sprague-Dawley mouse, plasma; oral, 20 mg/kg).
`NCc1cc2c(cc1F)C(=O)N(C1CCC(=O)NC1=O)C2` (stereo not drawn) gave a Tmax of 48 min (male CD-1 mouse, plasma; oral, 10 mg/kg).
`COc1cc(C2C3=C(COC3=O)N(CCO)c3cc4c(cc32)CCC4)cc(OC)c1OC` (stereo not drawn) has a Tmax of 60 min (female C57BL/6 mouse, plasma; intraperitoneal, 50 mg/kg).
`Cc1ccc(CCC(=O)Nc2nnc(S(N)(=O)=O)s2)cc1` has a Tmax of 10 min (male BALB/c mouse, plasma; oral, 20 mg/kg).
For `NCc1ccc(-c2nn(Cc3ccccc3)c3ccccc23)o1`, the Tmax was 30 min (male CD-1 mouse, plasma; oral, 10 mg/kg).
With `COC1=CC(c2ccc[nH]2)=N/C1=C\c1[nH]c(Cc2ccc(OC(F)(F)F)cc2)cc1Cc1ccc(OC(F)(F)F)cc1` the Tmax was 240 min (male CD-1 mouse, liver; oral, 40 mg/kg, single dose).
`Cc1ccc2c(c1)C(=O)[C@]1(O)CCN(c3ccc4nc(C)ccc4c3)C1=N2.Cl` gave a Tmax of no more than 10 min (mouse, brain; subcutaneous, 5 mg/kg).
`COC1=CC(c2ccc[nH]2)=N/C1=C\c1cc(Cc2ccc(OC(F)(F)F)cc2)c(C)[nH]1.Cl` has a Tmax of 1440 min (male CD-1 mouse, plasma; oral, 40 mg/kg, single dose).
With `Cc1[nH]c(C)c(S(=O)(=O)Nc2ccc(C(F)(F)F)c(Cl)c2)c1C(=O)N1CCC(F)(F)C1` the Tmax was 60 min (male CD-1 mouse, plasma; intraperitoneal, 40 mg/kg).
